The target in assay [1] is GABA-A receptor; anion channel. The assay is described as follows: […] from diazepam-insensitive GABA-A benzodiazepine receptor of rat cerebellar membrane.
Assay [2] deals with GABA-A receptor; anion channel. The assay is described as follows: Displacement of [3H]flunitrazepam from diazepam-sensitive GABA-A benzodiazepine receptor of rat cortical membrane. The gist of the method: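 Washed rat cerebral cortex membranes (adult male Sprague-Dawley) in Tris-citrate pH 7.4 with NaCl. [3H]flunitrazepam at about 1 nM final, 2 h at 4 °C, then filtration. Six to eight inhibitor concentrations were used; IC50 came from a sigmoid fit. Three determinations, mean ± SEM.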

Assay [3] is described as follows: Ratio between diazepam-insensitive (DI) site / diazepam-sensitive (DS) site. The gist of the method: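 Rat cerebellar membranes washed five times in 50 mM Tris-citrate pH 7.8 with NaCl. [3H]Ro 15-4513 at about 2 nM final, 60 min at 0–4 °C, then filtration. DS+DI binding was defined by Ro 15-1788 (10 μM) displacement and DI binding as the diazepam (10 μM)-insensitive part. 0.1 nM–1 μM inhibitor; Cheng-Prusoff Ki; duplicate assays, three experiments. Ratio is Ki DI/DS.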

Assay [4] concerns the target GABA-A receptor; anion channel. The assay is described as follows: […] from diazepam-sensitive GABA-A benzodiazepine receptor of rat cerebellar membrane.

For the molecule `CCOC(=O)c1ncn2c1CN(Cc1ccc(OC)cc1OC)C(=O)c1ccccc1-2`, the Ki (commonly a dissociation constant, usually derived from enzyme kinetics or from competition with a known ligand) was determined as 0.127 µM in assay [1] and 0.0054 µM in assay [4]. The IC50 (in general, the midpoint of a concentration-inhibition curve) in assay [2] came to 0.0232 µM. In addition, the Ratio in assay [3] worked out at 24.
Consider `CCOC(=O)c1ncn2c1CN(Cc1ccccc1)C(=O)c1cc(Cl)ccc1-2`, for which the affinity in assay [1] corresponds to a Ki of 0.0014 µM. In assay [2], this molecule came in with an IC50 of 0.0378 µM. The Ratio in assay [3] amounted to 0.8.
In assay [2], `C=CCN1Cc2c(C(=O)OCC)ncn2-c2ccccc2C1=O` had an IC50 of 0.157 µM. In other words, the sub-micromolar range.
In turn, `CCOC(=O)c1ncn2c1CNC(=O)c1ccccc1-2` had an IC50 in assay [2] of 0.164 µM. This IC50 and that of the molecule before are within 1.5-fold of each other.
As to `CCOC(=O)c1ncn2c1CN(C)C(=O)c1ccccc1-2`, the Ratio in assay [3] was 165.
Turning to `Cc1nnc(-c2ncn3c2CN(Cc2ccccc2)C(=O)c2ccccc2-3)o1`, the IC50 in assay [1] was more than 10 µM; in assay [2] it was more than 1 µM.
For `CCCN1Cc2c(C(=O)OCC)ncn2-c2ccccc2C1=O`, the IC50 in assay [2] turned out to be 0.238 µM.
On the same count and under the same terms, the figure for `CCOC(=O)c1ncn2c1CN(CCc1ccccc1)C(=O)c1ccccc1-2` is 0.34 µM.
With `Cc1noc(-c2ncn3c2CN(Cc2ccccc2)C(=O)c2ccccc2-3)n1`, the IC50 in assay [1] is more than 10 µM; in assay [2] it was 0.0343 µM.
In assay [2], `CN1Cc2c(N=C=S)ncn2-c2ccccc2C1=O` had an IC50 of 0.739 µM.
With `Cc1noc(-c2ncn3c2CN(Cc2ccccc2)C(=O)c2c(Cl)cccc2-3)n1`, in assay [2], the IC50 was 0.0153 µM. The Ratio in assay [3] came to 101.
In turn, `CCOC(=O)c1ncn2c1CN(Cc1ccccc1)C(=O)c1ccccc1-2` showed an IC50 in assay [2] of 0.0093 µM. Moreover, the Ratio in assay [3] was 75.
For `Cc1ccc(S(=O)(=O)c2ncn3c2CN(C)C(=O)c2ccccc2-3)cc1`, the half-maximal inhibitory concentration (IC50) in assay [2] is more than 1 µM.
On the same count and under the same terms, with `CCOC(=O)Nc1ncn2c1CN(C)C(=O)c1ccccc1-2` the figure was more than 1 µM; with `CCOC(=O)c1ncn2c1CN(c1ccc(OC)cc1)C(=O)c1ccccc1-2`, more than 1 µM.
`Cc1noc(-c2ncn3c2CN(Cc2ccccc2)C(=O)c2cc(Cl)ccc2-3)n1` yielded an IC50 in assay [2] of 0.338 µM. In addition, the Ratio in assay [3] was 1.3.
As for `CC(=O)Nc1ncn2c1CN(C)C(=O)c1ccccc1-2`, the IC50 in assay [2] was more than 1 µM.
On the same count and under the same terms, with `CN1Cc2c(NC=O)ncn2-c2ccccc2C1=O` the figure was more than 1 µM.
In the case of `CCOC(=O)c1ncn2c1CN(Cc1ccccc1)C(=O)c1c(Cl)cccc1-2`, the IC50 in assay [2] stood at 0.0024 µM. The Ratio in assay [3] was determined as 51.
Regarding `CCOC(=O)c1ncn2c1CN(C)C(=O)c1c(Cl)cccc1-2`, in assay [3], the Ratio stood at 100.
With `CCOC(=O)c1ncn2c1CN(c1ccccc1)C(=O)c1ccccc1-2`, the half-maximal inhibitory concentration (IC50) in assay [2] was more than 1 µM.
In assay [2], `COC(=O)Nc1ncn2c1CN(C)C(=O)c1ccccc1-2` had an IC50 of more than 1 µM.
As for `CN1Cc2c(C3=NCCO3)ncn2-c2ccccc2C1=O`, the IC50 in assay [2] amounted to 0.687 µM.

The record behind these values is ChEMBL document CHEMBL1127087, “Synthesis and structure-activity relationships of 3,5-disubstituted 4,5-dihydro-6H-imidazo[1,5-a][1,4]benzodiazepin-6-ones at diazepam-sensitive and diazepam-insensitive benzodiazepine receptors” (J Med Chem, 1993).
